The record followed here is ChEMBL document CHEMBL4130469, “C-Methylated Flavonoid Glycosides from Pentarhizidium orientale Rhizomes and Their Inhibitory Effects on the H1N1 Influenza Virus” (J Nat Prod, 2017).

The nature of data set [1]: Cytotoxicity against MDCK cells after 2 days by MTT assay. Type of data set: cell-based, Canis lupus familiaris. To be noted: dog. Put shortly: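 Uninfected MDCK cells seeded at 1 × 10^5 cells/well and grown 24 h. Washed with PBS, then exposed to graded compound concentrations in fresh DMEM, each in triplicate, for 2 days. Viability by MTT (2 mg/mL), 4 h further incubation; CC50.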

Data set [2] deals with Neuraminidase (Influenza A virus (A/Puerto Rico/8/1934(H1N1)), UniProt P03468). In words: Inhibition of neuraminidase activity in Influenza A virus (A/PR/8/34 (H1N1)) infected in MDCK cells using 4-MU-NANA as substrate pretreated for 30 mins followed by substrate addition measured after 2 hrs by fluorescence assay. Type of data set: cell-based.
The nature of data set [3]: Inhibition of neuraminidase activity in H9N2 A/chicken/Korea/01210/2001 infected in MDCK cells using 4-MU-NANA as substrate pretreated for 30 mins followed by substrate addition measured after 2 hrs by fluorescence assay. To be noted: Influenza A virus, A/chicken/Korea/01210/2001, MDCK. The format is cell-based, H9N2 subtype.
The subject of a further data set is Influenza A virus. In words: Antiviral activity against Influenza A virus (A/PR/8/34 (H1N1)) infected in MDCK cells assessed as reduction in virus-induced cytopathic effect after 3 days by MTT assay. Type of data set: functional, organism-based. To be noted: A/Puerto Rico/8/1934(H1N1), 72 h. The procedure, abridged: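 MDCK cells grown in DMEM with 10% FBS at 37 °C and 5% CO2, seeded at 1 × 10^5 cells/well, and cultured 24 h. Infected 2 h in DMEM with 0.15 μg/mL trypsin and 5 μg/mL BSA, then given DMEM with 10 μg/mL trypsin and a range of compound concentrations, in triplicate. After 3 days, MTT (2 mg/mL) added for 4 h at 37 °C; formazan dissolved in DMSO, A550 read; EC50.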

Sequence of Neuraminidase (Influenza A virus (A/Puerto Rico/8/1934(H1N1)), UniProt P03468) (P03468 whole entry): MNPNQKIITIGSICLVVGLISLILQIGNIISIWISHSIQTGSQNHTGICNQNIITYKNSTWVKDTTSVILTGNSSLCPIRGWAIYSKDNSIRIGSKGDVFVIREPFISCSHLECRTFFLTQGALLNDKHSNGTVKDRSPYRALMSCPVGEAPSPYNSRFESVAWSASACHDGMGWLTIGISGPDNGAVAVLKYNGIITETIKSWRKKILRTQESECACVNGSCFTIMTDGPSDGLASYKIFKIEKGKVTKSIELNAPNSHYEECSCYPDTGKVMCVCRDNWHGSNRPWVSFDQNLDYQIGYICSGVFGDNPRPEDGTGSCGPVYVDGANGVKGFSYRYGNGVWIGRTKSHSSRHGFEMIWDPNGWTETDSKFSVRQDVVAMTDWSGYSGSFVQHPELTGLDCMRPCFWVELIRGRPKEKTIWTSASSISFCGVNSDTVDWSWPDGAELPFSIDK

Take `COc1ccc([C@@H]2CC(=O)c3c(O)c(C)c(O)c(C)c3O2)cc1`: the CC50 at 48 h in data set [1] was greater than 100 µM. Further, the concentration for half-maximal inhibition (IC50) was found to be 25.2 µM in data set [2] and 27.2 µM in data set [3]. In addition, in the data set with Influenza A virus, the EC50 came to 26.9 µM.

In the case of `Cc1c(O)c(C)c2c(c1O)C(=O)C[C@@H](c1ccccc1O)O2`, the CC50 at 48 h in data set [1] was greater than 100 µM. The IC50 came to 23.9 µM in data set [2] and 24.1 µM in data set [3]. Moreover, the EC50 in the data set with Influenza A virus turned out to be 22.9 µM.

In the case of `Cc1c(O)c(C)c2c(c1O)C(=O)C[C@@H](c1ccccc1)O2` [DEMETHOXYMATTEUCINOL], the midpoint of cytotoxicity in data set [1], the CC50 at 48 h, lay at 77.6 µM. For the same molecule, the IC50 in data set [2] turned out to be 30.3 µM; in data set [3] it was 31.3 µM. The EC50 with Influenza A virus was 30.7 µM.

As to `CCOC(=O)C1=C[C@@H](OC(CC)CC)[C@H](NC(C)=O)[C@@H](N)C1` [OSELTAMIVIR], the half-maximal inhibitory concentration (IC50) in data set [3] came to 0.0191 µM. Also, the EC50 in the data set on Influenza A virus is 0.6 µM.

Consider `COc1ccc(O)c([C@@H]2CC(=O)c3c(O)c(C)c(O)c(C)c3O2)c1`, for which the CC50 at 48 h in data set [1] was greater than 100 µM. Further, the IC50 came to 24.5 µM in data set [2] and 24.6 µM in data set [3]. The EC50 in the data set with Influenza A virus worked out at 23 µM.

In data set [1], `COc1cc(O)cc([C@@H]2CC(=O)c3c(O)c(C)c(O)c(C)c3O2)c1` displayed a CC50 at 48 h greater than 100 µM. Further, the values for the IC50 in data set [2] and in data set [3] were 24.4 µM and 23.1 µM, respectively. Moreover, in the data set with Influenza A virus, the EC50 stood at 21.4 µM.
